Results taken from ChEMBL document CHEMBL2321812 (J Med Chem, 2013).
The source made the active and inactive calls. No cut-off for these calls is given here.

Legend:
[1] = target: Cytochrome P450 3A4 (Homo sapiens, UniProt P08684); assay: Inhibition of CYP3A4 (unknown origin)
[2] = Cmax in female ICR mouse at 5 mg/kg, ip; format: ADME, organism-based; set-up: dose 5 mg/kg, route intraperitoneal; conditions: in vivo
Method in brief: (§1)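 Male and female ICR mice (18.2-26.0 g) got 5 mg/kg i.p. in 5% DMSO/50% PEG400/45% saline. Terminal cardiac blood was drawn after CO2 euthanasia at 5, 15, 30 min and 1, 2, 4, 8, 24 h.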

[3] = target: Poly [ADP-ribose] polymerase 1 (Homo sapiens) (UniProt P09874); assay: Inhibition of PARP1 (unknown origin) up to 20 uM by NAD+-dependent autopoly(ADP ribosyl)lation assay
Chain of Poly [ADP-ribose] polymerase 1 (Homo sapiens) (P09874 whole entry): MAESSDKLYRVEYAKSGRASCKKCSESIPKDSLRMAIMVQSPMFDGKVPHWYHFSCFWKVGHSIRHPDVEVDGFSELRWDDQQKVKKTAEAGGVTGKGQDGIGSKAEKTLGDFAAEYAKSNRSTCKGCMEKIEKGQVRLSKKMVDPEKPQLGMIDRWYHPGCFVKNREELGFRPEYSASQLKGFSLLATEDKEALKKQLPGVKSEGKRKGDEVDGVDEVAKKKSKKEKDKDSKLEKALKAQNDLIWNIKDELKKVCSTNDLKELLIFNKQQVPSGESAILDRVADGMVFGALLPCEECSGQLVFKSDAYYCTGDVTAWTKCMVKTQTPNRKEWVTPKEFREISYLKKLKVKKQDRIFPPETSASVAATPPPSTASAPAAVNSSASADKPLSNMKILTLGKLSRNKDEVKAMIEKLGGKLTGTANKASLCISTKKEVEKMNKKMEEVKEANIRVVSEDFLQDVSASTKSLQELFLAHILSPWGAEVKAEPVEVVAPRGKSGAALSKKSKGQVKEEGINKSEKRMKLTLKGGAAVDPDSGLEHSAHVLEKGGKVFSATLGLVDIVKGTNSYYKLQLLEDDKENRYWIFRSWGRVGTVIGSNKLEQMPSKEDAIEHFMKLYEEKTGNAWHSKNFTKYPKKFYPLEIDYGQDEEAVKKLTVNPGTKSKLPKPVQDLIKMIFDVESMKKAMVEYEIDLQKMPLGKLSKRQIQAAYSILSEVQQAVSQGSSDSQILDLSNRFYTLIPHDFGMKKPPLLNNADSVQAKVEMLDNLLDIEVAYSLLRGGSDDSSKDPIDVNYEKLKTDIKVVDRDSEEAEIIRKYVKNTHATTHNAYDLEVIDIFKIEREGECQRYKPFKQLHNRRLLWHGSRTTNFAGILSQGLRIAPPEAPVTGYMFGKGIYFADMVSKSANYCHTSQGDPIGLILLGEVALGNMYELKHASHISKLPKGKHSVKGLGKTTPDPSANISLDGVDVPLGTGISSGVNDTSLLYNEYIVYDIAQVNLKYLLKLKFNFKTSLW
Method in brief: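 PARP1 was tested with a chemiluminescent poly(ADP-ribosyl)ation assay kit over a range of concentrations. Each point was run in duplicate and the experiment was done twice. Luminescence was read and IC50 was fitted to a Langmuir binding isotherm.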

[4] = Bioavailability in female ICR mouse measured from AUC (0 to infinity) at 5 mg/kg, ip; format: ADME, organism-based; conditions: in vivo
Method in brief: (§2)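 Intraperitoneal dosing was 5 mg/kg, referenced to 1 mg/kg i.v., both in 5% DMSO/50% PEG400/45% saline, in male and female ICR mice. Plasma was sampled from 5 min to 24 h and measured by HPLC-MS/MS.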

[5] = Bioavailability in male ICR mouse measured from AUC (0 to infinity) at 5 mg/kg, ip; format: ADME, organism-based; conditions: in vivo; method in brief: as §2
[6] = Oral bioavailability in female ICR mouse measured from AUC (0 to infinity) at 5 mg/kg; format: ADME, organism-based; conditions: in vivo
Method in brief: (§3)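 Oral 5 mg/kg (10% NMP/60% PEG400/30% saline, after 10-15 h fast) was compared with 1 mg/kg i.v. (5% DMSO/50% PEG400/45% saline) in male and female ICR mice. Plasma from 5 min to 24 h was measured by HPLC-MS/MS.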

[7] = Oral bioavailability in male ICR mouse measured from AUC (0 to infinity) at 5 mg/kg; format: ADME, organism-based; conditions: in vivo; method in brief: as §3
[8] = test system: Mus musculus; assay: Bioavailability in female ICR mouse measured from AUC (0 to t) at 5 mg/kg, ip; format: ADME, organism-based; conditions: in vivo; method in brief: as §2
[9] = test system: Mus musculus; assay: Bioavailability in male ICR mouse measured from AUC (0 to t) at 5 mg/kg, ip; format: ADME, organism-based; conditions: in vivo; method in brief: as §2
[10] = Oral bioavailability in female ICR mouse measured from AUC (0 to t) at 5 mg/kg; format: ADME, organism-based; conditions: in vivo; method in brief: as §3
[11] = Oral bioavailability in male ICR mouse measured from AUC (0 to t) at 5 mg/kg; format: ADME, organism-based; conditions: in vivo; method in brief: as §3
[12] = Mean residence time (0 to infinity) in female ICR mouse at 5 mg/kg, ip; format: ADME, organism-based; set-up: dose 5 mg/kg, route intraperitoneal; conditions: in vivo; method in brief: as §1
[13] = Mean residence time (0 to infinity) in male ICR mouse at 5 mg/kg, ip; format: ADME, organism-based; set-up: dose 5 mg/kg, route intraperitoneal; conditions: in vivo; method in brief: as §1
[14] = Mean residence time (0 to infinity) in female ICR mouse at 5 mg/kg, po; format: ADME, organism-based; set-up: dose 5 mg/kg, route oral; conditions: in vivo
Method in brief: (§4)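 Oral gavage at 5 mg/kg in 10% NMP/60% PEG400/30% saline to overnight-fasted (10-15 h) male and female ICR mice (18.2-26.0 g). Blood was taken by cardiac puncture after CO2 euthanasia at 5, 15, 30 min and 1, 2, 4, 8, 24 h.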

[15] = Mean residence time (0 to infinity) in male ICR mouse at 5 mg/kg, po; format: ADME, organism-based; set-up: dose 5 mg/kg, route oral; conditions: in vivo; method in brief: as §4
[16] = Mean residence time (0 to infinity) in male ICR mouse at 1 mg/kg, iv; format: ADME, organism-based; set-up: dose 1 mg/kg, route intravenous; conditions: in vivo
Method in brief: (§5)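 Single 1 mg/kg i.v. injection to male and female ICR mice (18.2-26.0 g) in 5% DMSO/50% PEG400/45% saline. Blood was taken by cardiac puncture after CO2 euthanasia at 5, 15, 30 min and 1, 2, 4, 8, 24 h post dose.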

[17] = Mean residence time (0 to infinity) in female ICR mouse at 1 mg/kg, iv; format: ADME, organism-based; set-up: dose 1 mg/kg, route intravenous; conditions: in vivo; method in brief: as §5
[18] = Clearance in female ICR mouse at 1 mg/kg, iv; format: ADME, organism-based; set-up: dose 1 mg/kg, route intravenous; conditions: in vivo; method in brief: as §5
[19] = Apparent volume of distribution in female ICR mouse at 1 mg/kg, iv; format: ADME, organism-based; set-up: dose 1 mg/kg, route intravenous; conditions: in vivo, read-out: Vz; method in brief: as §5
[20] = Clearance in male ICR mouse at 1 mg/kg, iv; format: ADME, organism-based; set-up: dose 1 mg/kg, route intravenous; conditions: in vivo; method in brief: as §5
[21] = Apparent volume of distribution in male ICR mouse at 1 mg/kg, iv; format: ADME, organism-based; set-up: dose 1 mg/kg, route intravenous; conditions: in vivo, read-out: Vz; method in brief: as §5
[22] = AUC (0 to infinity) in female ICR mouse at 5 mg/kg, ip; format: ADME, organism-based; set-up: time infinity, dose 5 mg/kg, route intraperitoneal; conditions: plasma; method in brief: as §1
[23] = AUC (0 to infinity) in female ICR mouse at 5 mg/kg, po; format: ADME, organism-based; set-up: time infinity, dose 5 mg/kg, route oral; conditions: plasma; method in brief: as §4
[24] = AUC (0 to infinity) in male ICR mouse at 5 mg/kg, ip; format: ADME, organism-based; set-up: time infinity, dose 5 mg/kg, route intraperitoneal; conditions: plasma; method in brief: as §1
[25] = AUC (0 to infinity) in female ICR mouse at 1 mg/kg, iv; format: ADME, organism-based; set-up: time infinity, dose 1 mg/kg, route intravenous; conditions: plasma; method in brief: as §5
[26] = AUC (0 to infinity) in male ICR mouse at 5 mg/kg, po; format: ADME, organism-based; set-up: time infinity, dose 5 mg/kg, route oral; conditions: plasma; method in brief: as §4
[27] = AUC (0 to infinity) in male ICR mouse at 1 mg/kg, iv; format: ADME, organism-based; set-up: time infinity, dose 1 mg/kg, route intravenous; conditions: plasma; method in brief: as §5
[28] = AUC (0 to t) in female ICR mouse at 5 mg/kg, ip; format: ADME, organism-based; set-up: dose 5 mg/kg, route intraperitoneal; conditions: plasma; method in brief: as §1
[29] = AUC (0 to t) in female ICR mouse at 5 mg/kg, po; format: ADME, organism-based; set-up: dose 5 mg/kg, route oral; conditions: plasma; method in brief: as §4
[30] = AUC (0 to t) in male ICR mouse at 5 mg/kg, ip; format: ADME, organism-based; set-up: dose 5 mg/kg, route intraperitoneal; conditions: plasma; method in brief: as §1
[31] = AUC (0 to t) in male ICR mouse at 1 mg/kg, iv; format: ADME, organism-based; set-up: dose 1 mg/kg, route intravenous; conditions: plasma; method in brief: as §5
[32] = AUC (0 to t) in female ICR mouse at 1 mg/kg, iv; format: ADME, organism-based; set-up: dose 1 mg/kg, route intravenous; conditions: plasma; method in brief: as §5
[33] = AUC (0 to t) in male ICR mouse at 5 mg/kg, po; format: ADME, organism-based; set-up: dose 5 mg/kg, route oral; conditions: plasma; method in brief: as §4
[34] = Cmax in male ICR mouse at 5 mg/kg, ip; format: ADME, organism-based; set-up: dose 5 mg/kg, route intraperitoneal; conditions: in vivo; method in brief: as §1
[35] = Cmax in female ICR mouse at 5 mg/kg, po; format: ADME, organism-based; set-up: dose 5 mg/kg, route oral; conditions: in vivo; method in brief: as §4
[36] = Cmax in male ICR mouse at 5 mg/kg, po; format: ADME, organism-based; set-up: dose 5 mg/kg, route oral; conditions: in vivo; method in brief: as §4
[37] = Cmax in female ICR mouse at 1 mg/kg, iv; format: ADME, organism-based; set-up: dose 1 mg/kg, route intravenous; conditions: in vivo; method in brief: as §5
[38] = Cmax in male ICR mouse at 1 mg/kg, iv; format: ADME, organism-based; set-up: dose 1 mg/kg, route intravenous; conditions: in vivo; method in brief: as §5
[39] = Tmax in female ICR mouse at 5 mg/kg, ip; format: ADME, organism-based; set-up: dose 5 mg/kg, route intraperitoneal; conditions: in vivo; method in brief: as §1
[40] = Tmax in male ICR mouse at 5 mg/kg, ip; format: ADME, organism-based; set-up: dose 5 mg/kg, route intraperitoneal; conditions: in vivo; method in brief: as §1
[41] = Tmax in female ICR mouse at 5 mg/kg, po; format: ADME, organism-based; set-up: dose 5 mg/kg, route oral; conditions: in vivo; method in brief: as §4
[42] = Tmax in male ICR mouse at 5 mg/kg, po; format: ADME, organism-based; set-up: dose 5 mg/kg, route oral; conditions: in vivo
Method in brief: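 Male and female ICR mice (18.2-26.0 g), fasted overnight (10-15 h) before oral dosing; single gavage at 5 mg/kg in 10% NMP, 60% PEG400, 30% saline. Blood taken by cardiac puncture after CO2 euthanasia at 5, 15, 30 min and 1, 2, 4, 8, 24 h. Heparinised plasma assayed by HPLC-MS/MS. Tmax is the time to reach Cmax.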

[43] = Tmax in female ICR mouse at 1 mg/kg, iv; format: ADME, organism-based; set-up: dose 1 mg/kg, route intravenous; conditions: in vivo; method in brief: as §5
[44] = Half life in female ICR mouse at 5 mg/kg, ip; format: ADME, organism-based; set-up: dose 5 mg/kg, route intraperitoneal; conditions: in vivo; method in brief: as §1
[45] = Tmax in male ICR mouse at 1 mg/kg, iv; format: ADME, organism-based; set-up: dose 1 mg/kg, route intravenous; conditions: in vivo; method in brief: as §5
[46] = Half life in female ICR mouse at 5 mg/kg, po; format: ADME, organism-based; set-up: dose 5 mg/kg, route oral; conditions: in vivo; method in brief: as §4
[47] = Half life in male ICR mouse at 5 mg/kg, ip; format: ADME, organism-based; set-up: dose 5 mg/kg, route intraperitoneal; conditions: in vivo; method in brief: as §1
[48] = Half life in male ICR mouse at 5 mg/kg, po; format: ADME, organism-based; set-up: dose 5 mg/kg, route oral; conditions: in vivo; method in brief: as §4
[49] = Half life in female ICR mouse at 1 mg/kg, iv; format: ADME, organism-based; set-up: dose 1 mg/kg, route intravenous; conditions: in vivo; method in brief: as §5

Chain of Cytochrome P450 3A4 (P08684 whole entry): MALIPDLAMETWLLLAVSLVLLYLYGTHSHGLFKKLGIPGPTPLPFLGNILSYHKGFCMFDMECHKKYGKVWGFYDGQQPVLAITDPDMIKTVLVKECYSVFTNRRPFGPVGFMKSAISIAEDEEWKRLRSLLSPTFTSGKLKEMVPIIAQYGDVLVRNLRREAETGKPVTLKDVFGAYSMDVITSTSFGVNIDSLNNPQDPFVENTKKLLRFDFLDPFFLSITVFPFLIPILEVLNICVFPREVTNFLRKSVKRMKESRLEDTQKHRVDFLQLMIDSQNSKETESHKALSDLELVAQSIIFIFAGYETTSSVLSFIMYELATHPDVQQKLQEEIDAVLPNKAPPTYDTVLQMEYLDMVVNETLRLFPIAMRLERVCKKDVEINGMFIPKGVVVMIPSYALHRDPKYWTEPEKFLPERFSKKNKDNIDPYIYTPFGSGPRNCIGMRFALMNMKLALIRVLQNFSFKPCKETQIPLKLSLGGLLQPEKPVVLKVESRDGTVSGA

CS(=O)(=O)c1ccc(-c2nnc(/C=C/c3nnc(-c4ccc(C#N)cc4)o3)n2-c2ccccc2Cl)nc1
IC50 [1]: > 25 µM | Cmax [2]: 2660 ng/mL | inhibition [3]: inactive | bioavailability [4]: 122% | bioavailability [5]: 133% | bioavailability [6]: 59% | bioavailability [7]: 99% | F [8]: 152% | F [9]: 157% | bioavailability [10]: 72.7% | bioavailability [11]: 116% | MRT inf [12]: 4.6 h | MRT inf [13]: 4.8 h | MRT inf [14]: 5.1 h | MRT inf [15]: 5.1 h | MRT inf [16]: 4.1 h | MRT inf [17]: 4.8 h | clearance [18]: 7.17 mL/min/kg | Vd [19]: 2.2 L/kg | clearance [20]: 10 mL/min/kg | Vd [21]: 2.7 L/kg | AUC(0-inf) [22]: 14100 ng·h/mL | AUC(0-inf) [23]: 6750 ng·h/mL | AUC(0-inf) [24]: 11200 ng·h/mL | AUC(0-inf) [25]: 2300 ng·h/mL | AUC(0-inf) [26]: 8270 ng·h/mL | AUC(0-inf) [27]: 1680 ng·h/mL | AUC(0-t) [28]: 14100 ng·h/mL | AUC(0-t) [29]: 6740 ng·h/mL | AUC(0-t) [30]: 11200 ng·h/mL | AUC(0-t) [31]: 1420 ng·h/mL | AUC(0-t) [32]: 1850 ng·h/mL | AUC(0-t) [33]: 8250 ng·h/mL | Cmax [34]: 2360 ng/mL | Cmax [35]: 871 ng/mL | Cmax [36]: 967 ng/mL | Cmax [37]: 462 ng/mL | Cmax [38]: 434 ng/mL | Tmax [39]: 30 min | Tmax [40]: 30 min | Tmax [41]: 2 h | Tmax [42]: 15 min | Tmax [43]: 30 min | half-life [44]: 164 min | Tmax [45]: 15 min | half-life [46]: 158 min | half-life [47]: 173 min | half-life [48]: 156 min | half-life [49]: 208 min
